≈ marks a conversion by molar mass, not a printed value. Calls of active or inactive are those of the source. No cut-off for these calls is given here.
What was measured:
[1] = system: Escherichia coli; assay: Antimicrobial activity against Escherichia coli BW25113 after 14 hrs by macrodilution method in presence of efflux pump inhibitor 60 uM MC-207,110; format: functional; details: BW25113, 14 h
Summary of the method: (§1)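 Run on wild-type strains, with 60 μM of the efflux pump inhibitor MC-207,110 added to potentiate compound activity.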

[2] = system: Escherichia coli; assay: Antimicrobial activity against Escherichia coli BW25113 delta tolC after 14 hrs by macrodilution method; format: functional
Summary of the method: (§2)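 MIC determined in the E. coli BW25113 ΔtolC drug-pump knockout, which lacks a functional AcrAB-TolC multidrug efflux pump. The pump inhibitor was applied only to the wild-type strains.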

[3] = system: Pseudomonas aeruginosa; assay: Antimicrobial activity against Pseudomonas aeruginosa K after 16 hrs by macrodilution method in presence of efflux pump inhibitor 60 uM MC-207,110; format: functional; summary of the method: as §1
[4] = system: Staphylococcus aureus; assay: Antimicrobial activity against Staphylococcus aureus FRI 100 after 14 hrs by macrodilution method; format: functional; details: FRI 100, 14 h
[5] = system: Streptococcus pneumoniae; assay: Antimicrobial activity against Streptococcus pneumoniae ATCC 10813 after 24 hrs by macrodilution method; format: functional; details: ATCC 10813, 24 h
[6] = system: Salmonella enterica; assay: Antimicrobial activity against Salmonella enterica ATCC 19585 after 14 hrs by microdilution method in presence of efflux pump inhibitor 60 uM MC-207,110; format: functional; details: ATCC 19585, 14 h
[7] = system: Salmonella enterica; assay: Antimicrobial activity against Salmonella enterica ATCC 19585 after 14 hrs by macrodilution method in presence of efflux pump inhibitor 60 uM MC-207,110; format: functional; details: ATCC 19585, 14 h; summary of the method: as §1
[8] = Inhibition of Escherichia coli DNA gyrase assessed as DNA supercoiling using pUC19 as substrate after 30 mins by agarose gel electrophoresis
Summary of the method: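 Gel-based supercoiling assay on pUC19. Supercoiled, linear and relaxed pUC19 were run as marker lanes. Test compounds were applied at a range of μM concentrations.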

[9] = system: Escherichia coli; assay: Antimicrobial activity against Escherichia coli BW25113 after 14 hrs by microdilution method in presence of efflux pump inhibitor 60 uM MC-207,110; format: functional; details: BW25113, 14 h
[10] = system: Enterococcus faecalis; assay: Antimicrobial activity against Enterococcus faecalis 1131 after 14 hrs by macrodilution method; format: functional; details: Enterococcus faecalis, 1131, 14 h
[11] = system: Streptococcus pneumoniae; assay: Antimicrobial activity against Streptococcus pneumoniae ATCC 10813 after 24 hrs by microdilution method; format: functional; details: ATCC 10813, 24 h
[12] = system: Pseudomonas aeruginosa; assay: Antimicrobial activity against Pseudomonas aeruginosa K after 16 hrs by microdilution method in presence of efflux pump inhibitor 60 uM MC-207,110; format: functional
[13] = system: Escherichia coli; assay: Antimicrobial activity against Escherichia coli BW25113 delta tolC after 14 hrs by microdilution method; format: functional; summary of the method: as §2
[14] = system: Enterococcus faecalis; assay: Antimicrobial activity against Enterococcus faecalis 1131 after 14 hrs; format: functional, organism-based
[15] = system: Enterococcus faecalis; assay: Antimicrobial activity against Enterococcus faecalis 1131 in presence of reserpine after 14 hrs; format: functional, organism-based
[16] = system: Staphylococcus aureus; assay: Antimicrobial activity against Staphylococcus aureus FRI 100 in presence of reserpine after 14 hrs; format: functional, organism-based
[17] = system: Nucleic Acid; assay: Induction of DNA damage at Escherichia coli supercoiled pUC19 bound to DNA gyrase assessed as dsDNA breaks in the absence of ATP at =<3.3 mM after 1 hrs by agarose gel electrophoresis; format: nucleic-acid assay

Row | SMILES | MIC [1] [µM] | MIC [2] [µM] | MIC [3] [µM] | MIC [4] [µM] | MIC [5] [µM] | MIC [6] [µM] | MIC [7] [µM] | IC50 [8] [nM] | MIC [9] [µM] | MIC [10] [µM] | MIC [11] [µM] | MIC [12] [µM] | MIC [13] [µM] | Activity [14] | Activity [15] | Activity [16] | Activity [17]
1 | Cc1ccc(F)cc1S(=O)(=O)N[C@@H]1CCN(Cc2ccc(OC(C)C)cc2)C1 | 40 | 10 (≈ 4.07 µg/mL) | 80 | > 160 | 160 (≈ 65 µg/mL) | 80 | 80 | 3300 | 40 | > 160 | 160 (≈ 65 µg/mL) | 80 |  |  |  |  | 
2 | Cc1ccc(F)cc1S(=O)(=O)N[C@H]1CCN(Cc2ccc(OC(C)C)cc2)C1 |  | 140 (≈ 56.9 µg/mL) |  |  |  |  |  | 40800 |  |  |  |  | 140 (≈ 56.9 µg/mL) |  |  |  | 
3 | Cc1ccc(F)cc1S(=O)(=O)NC1CCN(Cc2ccc(OC(C)C)cc2)C1 (stereo not drawn) |  |  |  |  |  |  |  |  |  |  |  |  |  | inactive | inactive | inactive | inactive
4 | Cc1ccc(F)cc1S(=O)(=O)NC1CCN(Cc2ccc(CC(C)C)cc2)C1 (stereo not drawn) [GYRAMIDE B] | 40 | 5 (≈ 2.02 µg/mL) | 40 | 80 (≈ 32.4 µg/mL) | 20 (≈ 8.09 µg/mL) | 20 | 20 | 700 | 40 | > 160 |  | 40 |  | inactive | inactive | inactive | 
5 | Cc1ccc(F)cc1S(=O)(=O)NC1CCN(Cc2ccc(-c3ccccc3)cc2)C1 (stereo not drawn) [GYRAMIDE C] | 20 | 2.5 (≈ 1.06 µg/mL) | 20 | 20 (≈ 8.49 µg/mL) | 10 (≈ 4.25 µg/mL) | 10 | 10 | 1100 | 20 | > 160 |  | 20 | 2.5 (≈ 1.06 µg/mL) | inactive | inactive | inactive | 

Source: ChEMBL document CHEMBL1821659, “N-Benzyl-3-sulfonamidopyrrolidines are a New Class of Bacterial DNA Gyrase Inhibitors” (ACS Med Chem Lett, 2011)
